# Measured values taken from ChEMBL document CHEMBL1177862, “Novel effects of glycyrrhetinic acid on the central nervous system tumorigenic progenitor cells: induction of actin disruption and tumor cell-selective toxicity” (Eur J Med Chem, 2010).
# Where a name gives a salt, the structure may show the parent alone.
# Columns and labels:
# [1] = Antiproliferative activity against mouse SFME cells after 24 hrs by MTT assay; type: cell-based
# Outline: (§1)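 Cells were kept in DME/F-12 with insulin, transferrin and EGF on fibronectin-coated dishes at 37 C in 20% O2/5% CO2. They were seeded at 1 x 10^4 cells/well and dosed at half confluency for 24 h. Cell number was read by MTT. Runs were in triplicate, repeated at least three times, as mean SD. IC50 was derived from concentration-response data.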
# [2] = Antiproliferative activity against mouse r/m HM-SFME-1 cells after 24 hrs by MTT assay; type: functional, cell-based; outline: as §1
# [3] = Induction of F-actin disruption in mouse SFME cells assessed as F-actin extension at IC50 after 8 hrs by confocal laser scanning microscopy; type: functional, cell-based
# Outline: (§2)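 After 8 h treatment, cells were fixed in 3.7% formaldehyde/PBS and permeabilized with 0.1% Triton X-100. F-actin was labeled with rhodamine-phalloidin. Slides were mounted in anti-fade medium and imaged by confocal laser scanning or fluorescence microscopy for peripheral F-actin extensions and lamellipodia.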
# [4] = Down regulation of beta-actin protein expression in mouse SFME cells at IC50 after 8 hrs by Western blotting; type: functional, cell-based
# Outline: (§3)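 They were run on SDS-PAGE, blotted to nitrocellulose and probed with mouse monoclonal anti-beta-actin, then AP-conjugated anti-mouse IgG1. GAPDH was the loading control. Bands were quantified by densitometry. Values are from at least 3 experiments, Student's t-test.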
# [5] = Induction of F-actin disruption in mouse r/m HM-SFME-1 cells assessed as disappearance of F-actin extension at IC50 after 8 hrs by confocal laser scanning microscopy; type: functional, cell-based; outline: as §2
# [6] = Down regulation of beta-actin protein expression in mouse r/m HM-SFME-1 cells at IC50 after 8 hrs by Western blotting; type: functional, cell-based; outline: as §3
# [7] = Antiproliferative activity against mouse r/m HM-SFME-1 cells at 10 uM after 24 hrs by MTT assay; type: functional; outline: as §1
SMILES,IC50 [1] [µM],IC50 [2] [µM],IC50 [3],IC50 [4],IC50 [5],IC50 [6],inhibition at 10 µM [7] [%]
Nc1ccn([C@@H]2O[C@H](CO)[C@@H](O)[C@@H]2O)c(=O)n1 [CYTARABINE],0.8,33.3,,,,,
COc1cccc2c1C(=O)c1c(O)c3c(c(O)c1C2=O)C[C@@](O)(C(=O)CO)C[C@@H]3O[C@H]1C[C@H](N)[C@H](O)[C@H](C)O1 [DOXORUBICIN HYDROCHLORIDE],0.8,64,,,,,
CC1(C)[C@@H](O)CC[C@]2(C)[C@H]3C(=O)C=C4[C@@H]5C[C@@](C)(C(=O)O)CC[C@]5(C)CC[C@@]4(C)[C@]3(C)CC[C@@H]12 [ENOXOLONE],18,7.3,Not Active,Not Active,Active,Active,> 80
COc1cc([C@@H]2c3cc4c(cc3[C@@H](O[C@@H]3O[C@@H]5CO[C@@H](C)O[C@H]5[C@H](O)[C@H]3O)[C@H]3COC(=O)[C@H]23)OCO4)cc(OC)c1O [ETOPOSIDE],0.5,9,,,,,
O=c1[nH]cc(F)c(=O)[nH]1 [FLUOROURACIL],3.2,48.5,,,,,
